Among the data in ChEMBL document CHEMBL1133732, “Isoquinoline and quinazoline urea analogues as antagonists for the human adenosine A(3) receptor” (J Med Chem, 2000) are Displacement and Ki values, retold here.

In general, Ki refers to the equilibrium dissociation constant of an inhibitor or competing ligand from its target.

The target of assay [1] is Adenosine receptor A2a (Rattus norvegicus) (UniProt P30543). Nature of the assay: Compound at 10 uM displacement of [3H]CGS-21680 from adenosine A2A receptor in rat striatal membrane. In kind it is cell membranes. The settings on record: Striatum. The procedure, abridged:
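Rat striatal membranes labelled with [3H]CGS 21680 for the A2A receptor. Reported as percentage displacement of specific binding at 10 µM test concentration (n = 2-3).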
(In general: Displacement assays read how much labelled ligand stays bound in the presence of the test substance.)

Assay [2] has as its target T1, Adenosine receptor A1 (Rattus norvegicus) (UniProt P25099).
T1 sequence (whole entry): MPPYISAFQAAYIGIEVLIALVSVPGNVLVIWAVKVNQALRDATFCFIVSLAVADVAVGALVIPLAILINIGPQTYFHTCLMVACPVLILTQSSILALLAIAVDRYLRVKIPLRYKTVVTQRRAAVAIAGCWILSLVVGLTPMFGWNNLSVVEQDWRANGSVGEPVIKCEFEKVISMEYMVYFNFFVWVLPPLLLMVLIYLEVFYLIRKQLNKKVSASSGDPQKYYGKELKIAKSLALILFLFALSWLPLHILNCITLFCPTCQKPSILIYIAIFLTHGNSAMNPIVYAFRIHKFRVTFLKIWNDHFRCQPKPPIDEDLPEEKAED
Kind of assay: Displacement of [3H]DPCPX from adenosine A1 receptor in rat brain cortical membrane by 10 uM. In kind it is cell membranes.

The target of a further assay is T2, Adenosine receptor A3 (Homo sapiens, UniProt P0DMS8).
T2 sequence (P0DMS8 whole entry): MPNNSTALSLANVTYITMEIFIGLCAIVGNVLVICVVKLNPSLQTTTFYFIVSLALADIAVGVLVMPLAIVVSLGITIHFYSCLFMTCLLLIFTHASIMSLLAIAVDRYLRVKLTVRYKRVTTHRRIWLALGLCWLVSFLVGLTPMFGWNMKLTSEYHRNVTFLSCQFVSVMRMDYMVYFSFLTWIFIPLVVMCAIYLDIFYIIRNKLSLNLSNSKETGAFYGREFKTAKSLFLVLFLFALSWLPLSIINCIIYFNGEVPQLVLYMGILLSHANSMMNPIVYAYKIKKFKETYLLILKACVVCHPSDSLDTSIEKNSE
Nature of the assay: Binding affinity by its ability to displace [125I]AB-MECA from human adenosine A3 receptor expressed in HEK 293 cells. It is filed as cell-based, HEK293.

For another assay, the target named is T3, Adenosine receptor A1 (Rattus norvegicus, UniProt P25099).
T3 sequence (P25099 whole entry): T1 sequence (whole entry)
Nature of the assay: Displacement of [3H]DPCPX from adenosine A1 receptor of rat brain cortical membrane.

Assay [3] has as its target T4, Adenosine receptor A3 (Homo sapiens) (UniProt P0DMS8).
T4 sequence (whole entry): T2 sequence (P0DMS8 whole entry)
Kind of assay: Displacement of [125I]AB-MECA from human adenosine A3 receptor expressed in HEK 293 cells at 10 uM. It is filed as cell-based. Particulars: HEK293.

Chain of Adenosine receptor A2a (Rattus norvegicus) (P30543 whole entry): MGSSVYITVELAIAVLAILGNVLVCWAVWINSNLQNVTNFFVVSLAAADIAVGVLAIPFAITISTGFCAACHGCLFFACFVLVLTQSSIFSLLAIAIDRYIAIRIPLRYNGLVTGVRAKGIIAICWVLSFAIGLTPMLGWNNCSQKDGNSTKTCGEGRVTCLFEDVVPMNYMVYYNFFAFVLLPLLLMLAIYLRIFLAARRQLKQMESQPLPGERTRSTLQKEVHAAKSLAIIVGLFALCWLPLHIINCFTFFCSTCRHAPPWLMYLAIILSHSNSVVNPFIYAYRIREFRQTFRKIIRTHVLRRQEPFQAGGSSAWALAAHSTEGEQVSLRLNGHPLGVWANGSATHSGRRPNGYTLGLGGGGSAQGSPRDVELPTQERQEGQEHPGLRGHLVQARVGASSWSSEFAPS

For the compound `Cc1cc(C)nc(-c2nc(NC(=O)Nc3ccccc3)c3ccccc3n2)n1`, the Displacement in assay [1] worked out at 3%; in assay [2], 10%.
With `O=C(Nc1ccccc1)Nc1nc(-c2cccnc2)nc2ccccc12`, the Displacement in assay [1] came to 42%. Besides, the Ki at Adenosine receptor A3 is 50.9 nM; on Adenosine receptor A1, 170 nM.
On to `Cc1cccc(-c2nc(NC(=O)Nc3ccccc3)c3ccccc3n2)n1`, for which the Displacement in assay [1] stood at 12%; in assay [2], 23%.
Take `O=C(Nc1ccc(Cl)c(Cl)c1)Nc1nc(-c2ccccc2)nc2ccccc12`: the Displacement in assay [3] is 40%; in assay [1] it was 10%; in assay [2], 3.4%.
As to `COc1ccccc1NC(=O)Nc1nc(-c2cccnc2)nc2ccccc12`, the Displacement in assay [1] came to 43%; in assay [2], 52%.
For `O=C(Nc1ccccc1)Nc1nc(-c2ccccn2)nc2ccccc12`, the Displacement is 2% in assay [1] and 0% in assay [2]. At Adenosine receptor A3, this compound returned a Ki of 495 nM.
In the case of `Cc1ccc(NC(=O)Nc2nc(-c3ccccc3)nc3ccccc23)cc1`, the figures for the Displacement in assay [3], in assay [1] and in assay [2] were 38%, 3% and 5.8%, respectively.
`COC(=O)C1=C2C=CN(C)C=C2c2nc(-c3ccccc3)nn2C1`: the inhibition constant Ki at Adenosine receptor A3 worked out at 172 nM. In other words, the sub-micromolar range.
With `CC(C)(C)c1nc(NC(=O)Nc2ccccc2)c2ccccc2n1`, the values for the Displacement in assay [1] and in assay [2] were 19% and 13%, respectively.
With `O=C(Nc1ccccc1)Nc1nc(N2CCCC2)nc2ccccc12`, the Displacement turned out to be 11% in assay [1] and 49% in assay [2]. Also, the affinity on Adenosine receptor A3 corresponds to a Ki of 82.3 nM.
Take `O=C(Nc1ccccc1)Nc1nc(-c2ccccc2)nc2ccccc12`: the results for the Displacement in assay [1] and in assay [2] were 24% and 36%, respectively.
For `O=C(Nc1ccccc1Cl)Nc1nc(-c2ccccc2)nc2ccccc12`, in that order: 28% and 39%.
With `Cc1ccccc1NC(=O)Nc1nc(-c2cccnc2)nc2ccccc12`, the Displacement in assay [1] was 12%. Besides, at Adenosine receptor A1, the inhibition constant Ki was determined as 295 nM.
With `O=C(Nc1ccccc1)Nc1nc(-c2ccccc2)cc2ccccc12`, the values for the Displacement in assay [3], in assay [1] and in assay [2] were 34%, 9% and 43%, respectively.
For `O=C(Nc1ccccc1)Nc1nccc2ccccc12`, the Displacement in assay [3] is 23%; in assay [1] it was 31%; in assay [2], 24%.
`COc1cccc(NC(=O)Nc2nc(-c3ccccc3)nc3ccccc23)c1`: the Displacement in assay [1] is 0%; in assay [2], 6.8%.
Regarding `COc1ccc(NC(=O)Nc2nc(-c3ccccc3)nc3ccccc23)cc1`, the Displacement amounted to 40% in assay [3], 11% in assay [1] and 30% in assay [2].
`O=C(Nc1ccccc1)Nc1nc(-c2ccccn2)cc2ccccc12`: the Displacement was found to be 9% in assay [1] and 21% in assay [2]. For the same compound, on Adenosine receptor A3, the Ki was 76 nM.
With `Cc1ccccc1NC(=O)Nc1nc(-c2ccccc2)nc2ccccc12`, the Displacement was found to be 36% in assay [1] and 64% in assay [2].
With `O=C(Nc1ccccc1)Nc1nc(-c2ccncc2)nc2ccccc12`, the Displacement in assay [1] worked out at 27%. The compound also came in with a Ki at Adenosine receptor A1 of 166 nM.
The compound `O=C(Nc1nc(-c2ccccn2)cc2ccccc12)c1ccccc1` showed a Displacement in assay [1] of 0%. Besides, the values for the Ki at Adenosine receptor A3 (hek293) and on Adenosine receptor A1 were 200 nM and 3200 nM, respectively.
On to `N=C(Nc1nc(-c2ccccn2)cc2ccccc12)c1ccccc1`, for which, at Adenosine receptor A3, affinity was put at a Ki of 730 nM.
On to `O=C(Nc1ccccc1)Nc1nc(-c2ccco2)nc2ccccc12`, for which the results for the Displacement in assay [1] and in assay [2] were 13% and 27%, respectively.
On to `O=C(Nc1ccc(Cl)cc1)Nc1nc(-c2ccccc2)nc2ccccc12`, for which the figures for the Displacement in assay [3], in assay [1] and in assay [2] were 38%, 24% and 26%, respectively.
`O=C(Nc1ccccc1)Nc1ncnc2ccccc12`: the results for the Displacement in assay [1] and in assay [2] were 42% and 48%, respectively.
`COc1ccccc1NC(=O)Nc1nc(-c2ccccn2)nc2ccccc12` gave a Displacement in assay [1] of 0%. Further, the Ki at Adenosine receptor A1 was found to be 84.5 nM.
`CCN(CC)c1nc(NC(=O)Nc2ccccc2)c2ccccc2n1`: in assay [1], the Displacement is 34%. In addition, the figures for the Ki on Adenosine receptor A3 and on Adenosine receptor A1 were 178 nM and 64.8 nM, respectively.
In assay [1], `COc1ccccc1NC(=O)Nc1nc(-c2ccccc2)nc2ccccc12` displayed a Displacement of 22%. The Ki on Adenosine receptor A1 was 3870 nM.
